Key:
[1] = Octanol-water partition coefficient, log P of the compound by HPLC analysis; type: physicochemical
Summary of the method: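 log P was estimated from HPLC retention, with column dead time measured using unretained formamide.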

MCF7 = assay: Growth inhibition of human MCF7 cells after 48 hrs by sulforhodamine B assay; type: functional; details: MCF7, 48 h
Summary of the method: (§1)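 Yamori 39-line human cancer panel, NCI method with modifications. Cells plated in RPMI 1640 plus 5% FBS, attached overnight, then exposed 48 h to compound at 10^-8, 10^-7, 10^-6, 10^-5 and 10^-4 M. Sulforhodamine B staining read at 525 nm; % growth = 100[(T−T0)/(C−T0)] from duplicate-point averages, with T0 the time-zero absorbance. GI50 is the concentration giving 50.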

NCI-H226 = assay: Growth inhibition of human NCI-H226 cells after 48 hrs by sulforhodamine B assay; type: functional; details: NCI-H226, 48 h; summary of the method: as §1
DMS-114 = assay: Growth inhibition of human DMS114 cells after 48 hrs by sulforhodamine B assay; type: functional; details: DMS-114, 48 h; summary of the method: as §1
HCT-116 = assay: Growth inhibition of human HCT116 cells after 48 hrs by sulforhodamine B assay; type: functional; details: HCT-116, 48 h; summary of the method: as §1
SK-OV-3 = assay: Growth inhibition of human SKOV3 cells after 48 hrs by sulforhodamine B assay; type: functional; details: SK-OV-3, 48 h; summary of the method: as §1
Human gammaherpesvirus 4 [2] = assay: Induction of EBV-early antigen expressed in human Raji cells at 10^-7 M after 48 hrs by immunofluorescence assay relative to control; type: organism-based; details: human gammaherpesvirus 4, raji, 0.1 µM
Summary of the method: (§2)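 Raji B-lymphoblastoid cells (5 × 10^5/mL) in RPMI 1640 with 10% FBS, with 4 mM sodium n-butyrate as synergist and test compound at 10^-7 or 10^-6 M (final DMSO 0.4%). Incubated 48 h at 37 °C under 5% CO2. Smears were stained by indirect immunofluorescence using NPC patient serum and FITC anti-human IgG. At least 500 cells counted; % EA-positive recorded; n = 3, SEM.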

[3] = molecular target: T1, Protein kinase C delta type (Homo sapiens, UniProt Q05655); assay: Inhibition of [3H]PDBu binding to PKCdelta-C1B domain peptide (unknown origin)
T1 sequence (Q05655 whole entry, the tested form may be a part): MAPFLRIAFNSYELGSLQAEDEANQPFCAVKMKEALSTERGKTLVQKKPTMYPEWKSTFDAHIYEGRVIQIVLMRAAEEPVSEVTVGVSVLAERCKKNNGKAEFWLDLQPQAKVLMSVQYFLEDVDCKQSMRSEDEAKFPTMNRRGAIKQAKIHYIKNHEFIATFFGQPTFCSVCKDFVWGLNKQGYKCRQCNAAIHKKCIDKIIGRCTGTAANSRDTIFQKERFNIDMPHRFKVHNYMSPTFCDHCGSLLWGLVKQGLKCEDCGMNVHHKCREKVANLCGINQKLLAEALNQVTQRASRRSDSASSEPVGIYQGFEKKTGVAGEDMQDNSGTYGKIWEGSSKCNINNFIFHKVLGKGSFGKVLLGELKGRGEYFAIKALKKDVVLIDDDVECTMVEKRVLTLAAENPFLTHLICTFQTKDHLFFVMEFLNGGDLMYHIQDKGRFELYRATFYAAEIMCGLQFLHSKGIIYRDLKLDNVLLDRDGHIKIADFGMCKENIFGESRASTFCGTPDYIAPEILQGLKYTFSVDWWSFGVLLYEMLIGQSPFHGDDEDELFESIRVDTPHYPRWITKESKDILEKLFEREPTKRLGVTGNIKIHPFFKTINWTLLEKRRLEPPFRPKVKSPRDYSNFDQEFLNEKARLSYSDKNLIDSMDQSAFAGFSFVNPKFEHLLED
Summary of the method: (§3)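 Competitive [3H]PDBu binding used 14 or 40 nM PKCδ C1 peptide and 20 nM [3H]PDBu (19.6 Ci/mmol), in 50 mM Tris-maleate (pH 7.4 at 4 °C) with 50 µg/mL phosphatidylserine, 3 mg/mL bovine γ-globulin and varied inhibitor concentrations. IC50 was taken as 50% inhibition of specific binding. Ki was derived by the Sharkey–Blumberg method.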

St-4 = assay: Growth inhibition of human St-4 cells after 48 hrs by sulforhodamine B assay; type: functional; details: St-4, 48 h; summary of the method: as §1
DMS-273 = assay: Growth inhibition of human DMS273 cells after 48 hrs by sulforhodamine B assay; type: functional; details: DMS-273, 48 h; summary of the method: as §1
[4] = Growth inhibition of human BSY1 cells after 48 hrs by sulforhodamine B assay; type: functional; details: BSY-1, 48 h; summary of the method: as §1
ACHN = assay: Growth inhibition of human ACHN cells after 48 hrs by sulforhodamine B assay; type: functional; summary of the method: as §1
[5] = Growth inhibition of human MKN1 cells after 48 hrs by sulforhodamine B assay; type: functional; details: MKN-1, 48 h; summary of the method: as §1
A549 = assay: Growth inhibition of human A549 cells after 48 hrs by sulforhodamine B assay; type: functional; details: A549, 48 h; summary of the method: as §1
HT-29 = assay: Growth inhibition of human HT-29 cells after 48 hrs by sulforhodamine B assay; type: functional; details: HT-29, 48 h; summary of the method: as §1
[6] = Cytotoxicity against human Raji cells assessed as cell viability at 10^-7 M; type: cell-based; details: read-out: Activity
MKN-74 = assay: Growth inhibition of human MKN74 cells after 48 hrs by sulforhodamine B assay; type: functional; details: MKN-74, 48 h; summary of the method: as §1
DU-145 = assay: Growth inhibition of human DU145 cells after 48 hrs by sulforhodamine B assay; type: functional; details: DU-145, 48 h; summary of the method: as §1
[7] = molecular target: T1, Protein kinase C delta type; assay: Inhibition of [3H]PDBu binding to PKCdelta-C1A domain peptide (unknown origin); summary of the method: as §3
LOX IMVI = assay: Growth inhibition of human LOXIMVI cells after 48 hrs by sulforhodamine B assay; type: functional; summary of the method: as §1
SF-295 = assay: Growth inhibition of human SF295 cells after 48 hrs by sulforhodamine B assay; type: functional; details: SF-295, 48 h; summary of the method: as §1
NCI-H460 = assay: Growth inhibition of human NCI-H460 cells after 48 hrs by sulforhodamine B assay; type: functional; details: NCI-H460, 48 h; summary of the method: as §1
MKN-7 = assay: Growth inhibition of human MKN7 cells after 48 hrs by sulforhodamine B assay; type: functional; details: MKN-7, 48 h; summary of the method: as §1
SF-268 = assay: Growth inhibition of human SF268 cells after 48 hrs by sulforhodamine B assay; type: functional; details: SF-268, 48 h; summary of the method: as §1
[8] = Growth inhibition of human HBC4 cells after 48 hrs by sulforhodamine B assay; type: functional; details: HBC4, 48 h; summary of the method: as §1
[9] = Growth inhibition of human RXF631L cells after 48 hrs by sulforhodamine B assay; type: functional; details: RXF 631, 48 h; summary of the method: as §1
Mus musculus = organism: Mus musculus; assay: Toxicity in ICR mouse assessed as development of tumors at 8.5 nmol treated twice a week from week 1 to week 20; type: organism-based; details: in vivo
Summary of the method: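 Mouse skin two-stage carcinogenesis: initiation by a single application of 390 nmol DMBA. From one week later, 8.5 nmol test compound was applied twice weekly from week 1 to week 20. The control group received DMBA then 1.7 nmol TPA twice weekly. Tumor development was monitored over time.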

HCT-15 = assay: Growth inhibition of human HCT15 cells after 48 hrs by sulforhodamine B assay; type: functional; details: HCT-15, 48 h; summary of the method: as §1
SNB-75 = assay: Growth inhibition of human SNB75 cells after 48 hrs by sulforhodamine B assay; type: functional; details: SNB-75, 48 h; summary of the method: as §1
SF-539 = assay: Growth inhibition of human SF539 cells after 48 hrs by sulforhodamine B assay; type: functional; details: SF-539, 48 h; summary of the method: as §1
[10] = Growth inhibition of human HBC5 cells after 48 hrs by sulforhodamine B assay; type: functional; details: HBC5, 48 h; summary of the method: as §1
OVCAR-4 = assay: Growth inhibition of human OVCAR4 cells after 48 hrs by sulforhodamine B assay; type: functional; details: OVCAR-4, 48 h; summary of the method: as §1
SNB-78 = assay: Growth inhibition of human SNB78 cells after 48 hrs by sulforhodamine B assay; type: functional; details: SNB-78, 48 h; summary of the method: as §1
PC-3 = assay: Growth inhibition of human PC3 cells after 48 hrs by sulforhodamine B assay; type: functional; details: PC-3, 48 h; summary of the method: as §1
U-251 = assay: Growth inhibition of human U251 cells after 48 hrs by sulforhodamine B assay; type: functional; details: U-251, 48 h; summary of the method: as §1
[11] = Cytotoxicity against human Raji cells assessed as cell viability at 10^-6 M; type: cell-based; details: read-out: Activity
KM12 = assay: Growth inhibition of human KM12 cells after 48 hrs by sulforhodamine B assay; type: functional; details: KM12, 48 h; summary of the method: as §1
MKN-45 = assay: Growth inhibition of human MKN45 cells after 48 hrs by sulforhodamine B assay; type: functional; details: MKN-45, 48 h; summary of the method: as §1
OVCAR-3 = assay: Growth inhibition of human OVCAR3 cells after 48 hrs by sulforhodamine B assay; type: functional; details: OVCAR-3, 48 h; summary of the method: as §1
OVCAR-5 = assay: Growth inhibition of human OVCAR5 cells after 48 hrs by sulforhodamine B assay; type: functional; details: OVCAR-5, 48 h; summary of the method: as §1
MDA-MB-231 = assay: Growth inhibition of human MDA-MB-231 cells after 48 hrs by sulforhodamine B assay; type: functional; details: MDA-MB-231, 48 h; summary of the method: as §1
[12] = Growth inhibition of human HCC2998 cells after 48 hrs by sulforhodamine B assay; type: functional; details: HCC 2998, 48 h; summary of the method: as §1
NCI-H23 = assay: Growth inhibition of human NCI-H23 cells after 48 hrs by sulforhodamine B assay; type: functional; details: NCI-H23, 48 h; summary of the method: as §1
OVCAR-8 = assay: Growth inhibition of human OVCAR8 cells after 48 hrs by sulforhodamine B assay; type: functional; details: OVCAR-8, 48 h; summary of the method: as §1
MKN-28 = assay: Growth inhibition of human MKN28 cells after 48 hrs by sulforhodamine B assay; type: functional; details: MKN-28, 48 h; summary of the method: as §1
NCI-H522 = assay: Growth inhibition of human NCI-H522 cells after 48 hrs by sulforhodamine B assay; type: functional; details: NCI-H522, 48 h; summary of the method: as §1
Human gammaherpesvirus 4 [13] = assay: Induction of EBV-early antigen expressed in human Raji cells at 10^-6 M after 48 hrs by immunofluorescence assay relative to control; type: organism-based; details: human gammaherpesvirus 4, raji, 1 µM; summary of the method: as §2

Work on `CC1(C)CC[C@@H]2CC(=O)O[C@@H](CO)CC(=O)O[C@@H]3C[C@@H](CCCCc4cc(O)ccc4Br)O[C@@]1(C3)O2` yielded a logP [1] of 4, a GI50 (MCF7) of 18.2 µM and a GI50 (NCI-H226) of 11.7 µM. It also gave a GI50 (DMS-114) of 12.6 µM, a GI50 (HCT-116) of 10.7 µM and a GI50 (SK-OV-3) of 15.5 µM. The Activity (Human gammaherpesvirus 4 [2]) was 1.8%, the Ki [3] was 0.0035 µM and the GI50 (St-4) was 0.955 µM. For the same molecule, the GI50 (DMS-273) was 11.7 µM, the GI50 [4] was 2.63 µM and the GI50 (ACHN) was 5.13 µM. The GI50 [5] was 11.7 µM, the GI50 (A549) was 5.01 µM and the GI50 (HT-29) was 13.2 µM. The viability at 0.1 µM [6] was 50%, the GI50 (MKN-74) was 13.8 µM and the GI50 (DU-145) was 11.5 µM. The Ki [7] was 0.066 µM, the GI50 (LOX IMVI) was 0.794 µM and the GI50 (SF-295) was 5.5 µM. For the same molecule, the GI50 (NCI-H460) was 1.66 µM, the GI50 (MKN-7) was 6.92 µM and the GI50 (SF-268) was 12.6 µM. The GI50 [8] was 0.0977 µM, the GI50 [9] was 16.2 µM and the Activity (Mus musculus) was “Non-toxic”. The GI50 (HCT-15) was 15.5 µM, the GI50 (SNB-75) was 12.3 µM and the GI50 (SF-539) was 11 µM. It also gave a GI50 [10] of 15.8 µM, a GI50 (OVCAR-4) of 14.5 µM and a GI50 (SNB-78) of 15.5 µM. The GI50 (PC-3) was 2.95 µM, the GI50 (U-251) was 12.6 µM and the viability at 1 µM [11] was 40%. It also gave a GI50 (KM12) of 4.27 µM, a GI50 (MKN-45) of 1.82 µM and a GI50 (OVCAR-3) of 13.5 µM. It also gave a GI50 (OVCAR-5) of 7.76 µM, a GI50 (MDA-MB-231) of 0.468 µM and a GI50 [12] of 0.794 µM. The GI50 (NCI-H23) was 11.5 µM, the GI50 (OVCAR-8) was 16.2 µM and the GI50 (MKN-28) was 12 µM. For the same molecule, the GI50 (NCI-H522) was 13.5 µM and the Activity (Human gammaherpesvirus 4 [13]) was 1.9%.

Source: ChEMBL document CHEMBL2380295, “Structure-activity studies on the side chain of a simplified analog of aplysiatoxin (aplog-1) with anti-proliferative activity” (Bioorg Med Chem, 2013)
